# Assay outcomes from PubChem BioAssay.
# An excerpt weighted towards active compounds, which were near 1.9% of everything screened.
# SUMO1-SIM PPI = modulators of SUMO1 protein-protein interactions, primary screen, biochemical, uHTS. SUMO1 binding to a labelled peptide, TR-FRET, 1 h. inhibition, % at 20 µM. actives 0.33% (n = 360,000); in the data active = inhibition above about 37%
# Target sequence (P63165 whole entry, looked up): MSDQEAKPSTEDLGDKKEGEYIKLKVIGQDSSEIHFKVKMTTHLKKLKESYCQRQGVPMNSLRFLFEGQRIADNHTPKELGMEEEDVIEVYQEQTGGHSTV
# DNMT1 block = human DNMT1 methyltransferase inhibitors, primary screen, biochemical, molecular beacon, fluorescence, HinP1I cleavage, uHTS; AID 588458, 2011; inhibition (reported as % activation of signal), % at 10 µM; DNA (cytosine-5)-methyltransferase 1 (Homo sapiens), P26358; actives 0.83% (n = 360,000); in the data active = inhibition above about 50%
# Scp1 inh = Scp-1 phosphatase inhibitors, primary screen, biochemical, colorimetric, uHTS; Carboxy-terminal domain RNA polymerase II polypeptide A small phosphatase 1 (Homo …; Recombinant Scp1, phosphopeptide, malachite green phosphate absorbance; inhibition, % at 20 µM; actives 0.88% (n = 340,000); AID 493091, 2011;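 active = inhibition above about 50% at 20 µM, limit read from the data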;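 also: plate controls were DMSO wells with enzyme for no effect and wells lacking enzyme for full effect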
#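 Test system – truncated SCP-1 phosphatase (76-261aa) · Reagent – Phosphorylated 17-residue peptide substrate · Incubation – 45 min room-temperature reaction, 5 min colour, 30 min stabiliser · Detection – colorimetric phosphate reagent with accelerator and stabiliser, absorbance at 630 nm · Measure – % inhibition at 20 µM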
# CSN deneddyl inh = inhibitors of CSN-mediated cullin deneddylation, primary screen, biochemical, fluorescence polarization, uHTS; COP9 signalosome complex subunit 5 (Homo sapiens), Q92905; Purified CSN, SCF-Nedd8-OG deneddylation; inhibition, % at 12.5 µM; actives 0.38% (n = 360,000);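 active = pattern-corrected inhibition above about 35%, with an unprinted fluorescence ratio check between 0.5 and 1.5, limit read from the data, passing the limit was not always enough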;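 also: 0% = enzyme with substrate and 100% = substrate without enzyme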
#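 test system = HEK293T-derived human Csn5 enzyme | amount = 0.24 nM Csn5 enzyme, final concentration | medium = Tris/NaCl/DTT buffer, pH 7.5 | schedule = 90 min reaction at room temperature | signal = FP | evaluation = inhibition of Csn5 cleavage, % | compound dosing = single dose of 12.5 µM compound with 0.25% DMSO | probe or stimulus = 10 nM SCFSkp2-Nedd8OG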
# STEP inh = STEP phosphatase inhibitors, primary screen, biochemical, fluorescence intensity, uHTS; inhibition, % at 20 µM; AID 588621, 2011; actives 0.25% (n = 360,000); recombinant STEP, OMFP fluorogenic substrate; Tyrosine-protein phosphatase non-receptor type 5 (Homo sapiens), P54829;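 active = inhibition at 20 µM, scaled per plate between control wells, above about 37%, limit read from the data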;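 also: 0% = DMSO with enzyme and substrate and 100% = substrate only without enzyme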
# Target sequence (P54829 whole entry, looked up): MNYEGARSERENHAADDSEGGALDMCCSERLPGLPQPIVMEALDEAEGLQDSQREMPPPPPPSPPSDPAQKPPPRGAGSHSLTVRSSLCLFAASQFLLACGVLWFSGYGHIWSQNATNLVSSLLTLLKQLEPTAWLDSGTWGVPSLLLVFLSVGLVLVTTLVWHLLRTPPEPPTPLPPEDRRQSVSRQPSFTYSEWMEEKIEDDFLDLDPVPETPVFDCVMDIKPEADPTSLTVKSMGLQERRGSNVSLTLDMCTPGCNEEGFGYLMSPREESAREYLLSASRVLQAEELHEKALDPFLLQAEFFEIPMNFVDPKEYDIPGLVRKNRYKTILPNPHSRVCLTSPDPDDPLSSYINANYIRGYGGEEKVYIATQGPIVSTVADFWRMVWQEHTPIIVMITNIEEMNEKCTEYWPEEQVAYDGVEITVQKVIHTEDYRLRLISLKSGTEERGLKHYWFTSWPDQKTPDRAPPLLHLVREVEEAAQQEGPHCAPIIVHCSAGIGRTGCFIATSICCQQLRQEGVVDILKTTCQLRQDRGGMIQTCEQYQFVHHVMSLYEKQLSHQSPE
#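 Also added – OMFP at 25 µM · Test system – STEP tyrosine phosphatase · Technique – FITC-channel fluorescence of OMFP product · Schedule – 20 min at room temperature, dark · Evaluation – control-normalized % inhibition with plate pattern correction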
# LMPTP block = LMPTP phosphatase inhibitors, primary screen, biochemical, fluorescence intensity, uHTS. inhibition, % at 20 µM. Low molecular weight phosphotyrosine protein phosphatase (Homo sapiens), P24666. recombinant LMPTP-A, OMFP fluorogenic substrate. actives 0.22% (n = 360,000);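 active = compounds that cut the enzyme signal by at least half of the control window in the single-dose screen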;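 also: plate controls were DMSO wells with enzyme plus substrate for no effect and substrate without enzyme for full effect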
#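 material = LMPTP-A | quantity = 0.625 nM enzyme | reagent = OMFP substrate, 400 µM final | buffer or medium = Bis-Tris pH 6.0, DTT, detergent | detection = endpoint fluorescence intensity from OMFP dephosphorylation | dosing = single 20 µM dose | read-out basis = % inhibition relative to no-enzyme and uninhibited control wells | control set = no-enzyme and uninhibited controls | timing = 50 min at room temperature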
# Scp1 confirm = Scp-1 phosphatase inhibitors, retest, confirmation, biochemical, colorimetric, single concentration. AID 540281, 2011. inhibition, % at 20 µM. recombinant SCP-1 catalytic domain, phosphate release, malachite green absorbance. shares compounds with Scp1 inh. actives 61% (n = 2,500);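 also: plate controls were DMSO with enzyme for no effect and buffer wells lacking enzyme for full effect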
# MG interference = colorimetric readout interference by compounds, confirmation, artefact control for Scp-1 inhibitor project, biochemical, single concentration; shares compounds with Scp1 inh; Colorimetric interference counterscreen, malachite green absorbance 630 nm; apparent inhibition (interference), % at 20 µM; 2,500 tested, under 10 active;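 also: compounds added after enzyme reaction finished so only phosphate colour detection is probed; plate controls were DMSO wells with completed Scp-1 reaction for no effect and substrate wells lacking enzyme for full effect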
# Scp-1 Tm shift = Scp-1 binding by thermal shift, confirmation, orthogonal assay for Scp-1 inhibitor project, biophysical, differential scanning fluorimetry. shares compounds with Scp1 inh. Recombinant SCP1, Sypro Orange thermal shift Tm. thermal shift relative to vanadate control, % at 40 µM. actives 25% (n = 1,500). AID 540329, 2011;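 active = substances whose mean melting-temperature shift, as a percentage of the reference inhibitor's shift, reaches about 5.3%, limit read from the data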;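 also: 0% = Tm of DMSO wells and 100% = Tm with sodium orthovanadate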
# Active calls of the source: *; . = no result given.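 The calls were made as follows, unless noted: active = inhibition of at least 30% at 20 µM; inactive = the rest.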
SMILES,SUMO1-SIM PPI,DNMT1 block,Scp1 inh,CSN deneddyl inh,STEP inh,LMPTP block,Scp1 confirm,MG interference,Scp-1 Tm shift
COc1ccc(/C=C(\C#N)c2nc3ccccc3[nH]2)cc1O,-20,-2,-10,3,1,3,.,.,.
CCCC[C@@H]1CNC(=O)C(=O)N1CC1CCCCC1,2,.,.,-1,.,-1,.,.,.
O=C(NCc1ccco1)c1ccc2c(=O)n(Cc3ccco3)c(SCC(=O)N3CCCC3)nc2c1,18,30,101*,8,4,9,70*,-13,-22
COc1ccc(N2CCN(C(=O)c3ccc(CS(=O)Cc4ccc(Cl)cc4)o3)CC2)cc1 (stereo not drawn),-2,-2,-5,-2,0,1,.,.,.
Cc1ccc(S(=O)(=O)N(C(=O)c2ccncc2)c2ccc(OC(=O)c3ccncc3)c3ccccc23)cc1,1,-15,6,-1,1,1,.,.,.
NC(=O)C(CC(=O)O)NC(=O)[C@@H]1CCOc2c(I)cc([N+](=O)[O-])cc2C(=O)N[C@@H](CCC(=O)O)C(=O)N[C@@H](CO)C(=O)N1 (stereo partly drawn),.,.,29,.,.,.,.,.,.
CCS(=O)(=O)N1CCC(C(=O)Nc2cc(C)ccc2O)CC1,13,-1,-4,3,-4,0,.,.,.
COc1ccc2[nH]c(=O)c(C(=O)O)cc2c1,1,1,-7,-5,7,-1,.,.,.
CCCCC(=O)N1CCN(c2nc3ccc(F)cc3s2)CC1,5,6,-5,-1,-4,-2,.,.,.
Cc1ccc(NC(=O)COC(=O)c2ccc(=O)n(Cc3ccccc3)n2)cc1F,-8,2,-7,-2,0,0,.,.,.
O=C(C[C@@H]1CC[C@H](NC(=O)Cc2ccccn2)[C@@H](CO)O1)NCCc1ccccc1,-1,.,.,4,.,-2,.,.,.
NNC(=O)CCC(=O)Nc1ccccc1,1,14,3,-7,-3,2,.,.,.
COc1cccc(/C=C2\SC(=S)N(CCCC(=O)Nc3cccc(C(=O)O)c3)C2=O)c1,-20,1,.,1,1,-1,.,.,.
O=C1NC(c2ccc(Cl)cc2Cl)Oc2ccccc21 (stereo not drawn),-3,-5,0,1,-5,0,.,.,.
Cc1cccc(C(=O)NNC(=O)c2ccc(-c3ccccc3)cc2)c1,5,41,70*,5,11,43,73*,-16,-9
C[C@@H]1NC(=O)c2cc([N+](=O)[O-])cc(I)c2OCC[C@@H](C(=O)NC(CC(=O)O)C(N)=O)NC(=O)[C@H](CCC(=O)O)NC1=O (stereo partly drawn),.,.,50*,.,.,.,53*,-13,-4
CCOc1ccccc1-n1c(=S)sc2c(=O)n(-c3ccccc3)c(=S)[nH]c21,-10,6,-14,-4,0,0,.,.,.
CCN(CC)S(=O)(=O)c1ccc(N2CCOCC2)c(NC(=O)c2c3c(nc4ccccc24)CCC3)c1,-2,65*,68*,3,0,10,48*,-13,5
O=C(NC12CC3CC(CC(C3)C1)C2)c1cnccn1,-3,11,51*,-7,3,0,27,-11,.
Cc1ccc(C(=O)NCCCNC(=O)COc2ccccc2Cl)cn1,-5,-1,58*,2,-1,-1,-5,-9,.
CC1CCCC(NC(=O)C2CCN(S(=O)(=O)c3cccc4nonc34)CC2)C1C (stereo not drawn),-2,4,69*,-1,-1,-1,-8,-17,.
COc1ccc(CCC(=O)Nc2nc3c(s2)CN(C)CC3)cc1OC,-2,-1,-6,-3,1,5,.,.,.
Cc1ccc(C(=O)OCC(=O)c2ccc(CC(=O)N3CCOCC3)s2)cc1C,-6,17,55*,12,3,4,57*,-16,4
O=C(NC1CCSC1=O)c1cccc(C(=O)NC2CCSC2=O)c1 (stereo not drawn),1,3,95*,0,0,8,65*,-18,3
CCOC(=O)/C(CCC[N+](C)(CC)CC)=N\O,-1,5,99*,-1,0,-1,-8,-14,.
SMILES,SUMO1-SIM PPI,DNMT1 block,Scp1 inh,CSN deneddyl inh,STEP inh,LMPTP block,Scp1 confirm,MG interference,Scp-1 Tm shift
CCOc1ccccc1-c1ccc(C(=O)NCc2ccc(Cl)cc2)o1,2,.,.,-4,.,6,.,.,.
CCN1C(=O)[C@@H]2[C@@H](c3ccc(SC4CCCCC4)c(OC)c3)N3CCCC[C@@]3(C(=O)OC)[C@@H]2C1=O,-6,-18,53*,-1,-1,3,-2,-7,.
CC(Nc1ccc(F)cc1)=[N+](C)CCNS(=O)(=O)c1ccc(Cl)cc1,1,2,103*,9,-1,-1,89*,-11,-29
Cn1c(SCC(=O)N/N=C/C=C\c2ccco2)nc2ccccc21,16,54*,84*,23,6,26,62*,-12,0
Cc1ccc(NC(=O)c2cccc(C(=O)Nc3ccc(C)cc3C(=O)O)c2)c(C(=O)O)c1,17,0,57*,3,6,-2,54*,-11,1
COc1cc(/C=C/c2cccc[n+]2C)ccc1OCC(=O)Nc1cccc(Cl)c1,-27,-2,70*,2,0,2,32*,-6,-6
O=C(CSc1ncn[nH]1)Nc1c(F)cc(F)cc1Br,-1,-1,-8,-4,-4,-3,.,.,.
CC(C)CNC(=O)C1C2C=CC(C2)C1C(=O)O (stereo not drawn),6,1,-6,-2,1,0,.,.,.
